Values after ≈ are worked out from the molar mass of the structure shown.
tested on: Staphylococcus aureus; experiment: Compound was tested in vitro for its antibacterial activity against Staphylococcus aureus 561037 strain.; type: functional; conditions: not given

Compound	MIC [µg/mL]
CCC[C@H](NC(=O)CNC)C(=O)N[C@@H](CCC)C(=O)N[C@H](C)P(=O)(O)O	16 (≈ 40.6 µM)
C[C@@H](NC(=O)[C@@H](N)CCCN=C(N)N)P(=O)(O)O	16 (≈ 56.9 µM)
C[C@H](N)C(=O)N[C@@H](C)C(=O)N[C@H](C)P(=O)(O)O	4 (≈ 15 µM)
CCC[C@H](NC(=O)[C@H](CC(C)C)NC)C(=O)N[C@@H](CCC)C(=O)N[C@H](C)P(=O)(O)O	32 (≈ 71 µM)
C[C@H](N)C(=O)N[C@@H](C)C(=O)N[C@@H](C)C(=O)N[C@H](C)P(=O)(O)O	32 (≈ 94.6 µM)
CCC[C@H](NC(=O)[C@H](CCC)NC(=O)[C@@H](NC)C(C)C)C(=O)N[C@H](C)P(=O)(O)O	> 128
CCC[C@H](NC)C(=O)N[C@@H](CCC)C(=O)N[C@@H](CCC)C(=O)N[C@H](C)P(=O)(O)O	8 (≈ 18.3 µM)
CCC[C@H](N)C(=O)N[C@H](C)P(=O)(O)O	8 (≈ 35.7 µM)
CNCC(=O)N[C@@H](C)C(=O)N[C@@H](C)C(=O)N[C@H](C)P(=O)(O)O	> 128
C[C@H](N)C(=O)N[C@@H](C)P(=O)(O)O [ALAFOSFALIN]	4 (≈ 20.4 µM)

tested on: Klebsiella aerogenes; experiment: Compound was tested for its antibacterial activity against Klebsiella aerogenes 331001 strain.; type: functional; conditions: not given

Compound	MIC [µg/mL]
C[C@@H](NC(=O)[C@@H](N)CCCN=C(N)N)P(=O)(O)O	< 0.12
CCC[C@H](N)C(=O)N[C@H](C)P(=O)(O)O	0.015 (≈ 0.0669 µM)
C[C@H](N)C(=O)N[C@@H](C)P(=O)(O)O [ALAFOSFALIN]	0.5 (≈ 2.55 µM)

tested on: Escherichia coli; experiment: In vivo antibacterial activity was measured relative to alafosfalin against Escherichia coli 281007 strain after sc administration.; type: functional; conditions: not given
Summary of the method: (§1)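 Mouse septicaemia model infected with E. coli 281007. Compound was dosed at 1, 3 and 5 h after infection, orally (po) for line 13 and subcutaneously (sc) for line 14. Activity is the relative molar activity of the analogue versus the L-Ala-L-Ala(P) reference, with both CD50 values taken in µmol/kg.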

Compound	CD50 [relative molar activity]
CCC[C@H](NC(=O)CNC)C(=O)N[C@@H](CCC)C(=O)N[C@H](C)P(=O)(O)O	1.9
C[C@@H](NC(=O)[C@@H](N)CCCN=C(N)N)P(=O)(O)O	8.3
CCC[C@H](N)C(=O)N[C@H](C)P(=O)(O)O	8.8
CNCC(=O)N[C@@H](C)C(=O)N[C@@H](C)C(=O)N[C@H](C)P(=O)(O)O	8
C[C@H](N)C(=O)N[C@@H](C)P(=O)(O)O [ALAFOSFALIN]	1

tested on: Enterobacter; experiment: Compound was tested for its antibacterial activity against Enterobacter 250002 strain.; type: functional; conditions: not given

Compound	MIC [µg/mL]
C[C@@H](NC(=O)[C@@H](N)CCCN=C(N)N)P(=O)(O)O	1 (≈ 3.56 µM)
CCC[C@H](N)C(=O)N[C@H](C)P(=O)(O)O	0.25 (≈ 1.12 µM)
C[C@H](N)C(=O)N[C@@H](C)P(=O)(O)O [ALAFOSFALIN]	1 (≈ 5.1 µM)

tested on: Escherichia coli; experiment: Compound was tested for its antibacterial activity against Escherichia coli NCIB 8879 strain.; type: functional; conditions: not given

Compound	MIC [µg/mL]
C[C@@H](NC(=O)[C@@H](N)CCCN=C(N)N)P(=O)(O)O	0.25 (≈ 0.889 µM)
CCC[C@H](N)C(=O)N[C@H](C)P(=O)(O)O	0.03 (≈ 0.134 µM)
C[C@H](N)C(=O)N[C@@H](C)P(=O)(O)O [ALAFOSFALIN]	1 (≈ 5.1 µM)

tested on: Escherichia coli; experiment: In vivo antibacterial activity was measured relative to alafosfalin against Escherichia coli 281007 strain after po administration.; type: functional; conditions: not given; summary of the method: as §1

Compound	CD50 [relative molar activity]
CCC[C@H](NC(=O)CNC)C(=O)N[C@@H](CCC)C(=O)N[C@H](C)P(=O)(O)O	1.1
C[C@@H](NC(=O)[C@@H](N)CCCN=C(N)N)P(=O)(O)O	7.7
CCC[C@H](N)C(=O)N[C@H](C)P(=O)(O)O	1.1
CNCC(=O)N[C@@H](C)C(=O)N[C@@H](C)C(=O)N[C@H](C)P(=O)(O)O	1.05
C[C@H](N)C(=O)N[C@@H](C)P(=O)(O)O [ALAFOSFALIN]	1

tested on: Enterococcus faecalis; experiment: Compound was tested in vitro for its antibacterial activity against Streptococcus faecalis FS5 strain.; type: functional; conditions: not given

Compound	MIC [µg/mL]
CCC[C@H](NC(=O)CNC)C(=O)N[C@@H](CCC)C(=O)N[C@H](C)P(=O)(O)O	0.12 (≈ 0.304 µM)
C[C@@H](NC(=O)[C@@H](N)CCCN=C(N)N)P(=O)(O)O	16 (≈ 56.9 µM)
C[C@H](N)C(=O)N[C@@H](C)C(=O)N[C@H](C)P(=O)(O)O	0.06 (≈ 0.225 µM)
CCC[C@H](NC(=O)[C@H](CC(C)C)NC)C(=O)N[C@@H](CCC)C(=O)N[C@H](C)P(=O)(O)O	0.25 (≈ 0.555 µM)
C[C@H](N)C(=O)N[C@@H](C)C(=O)N[C@@H](C)C(=O)N[C@H](C)P(=O)(O)O	0.25 (≈ 0.739 µM)
CCC[C@H](NC(=O)[C@H](CCC)NC(=O)[C@@H](NC)C(C)C)C(=O)N[C@H](C)P(=O)(O)O	8 (≈ 18.3 µM)
CCC[C@H](NC)C(=O)N[C@@H](CCC)C(=O)N[C@@H](CCC)C(=O)N[C@H](C)P(=O)(O)O	0.06 (≈ 0.137 µM)
CCC[C@H](N)C(=O)N[C@H](C)P(=O)(O)O	1 (≈ 4.46 µM)
CNCC(=O)N[C@@H](C)C(=O)N[C@@H](C)C(=O)N[C@H](C)P(=O)(O)O	0.06 (≈ 0.177 µM)
C[C@H](N)C(=O)N[C@@H](C)P(=O)(O)O [ALAFOSFALIN]	2 (≈ 10.2 µM)

tested on: Salmonella typhimurium; experiment: Compound was tested for its antibacterial activity against Salmonella Typhimurium 538003 strain.; type: functional, Salmonella enterica subsp. enterica serovar Typhimurium; conditions: Salmonella enterica

Compound	MIC [µg/mL]
C[C@@H](NC(=O)[C@@H](N)CCCN=C(N)N)P(=O)(O)O	32 (≈ 114 µM)
CCC[C@H](N)C(=O)N[C@H](C)P(=O)(O)O	0.25 (≈ 1.12 µM)
C[C@H](N)C(=O)N[C@@H](C)P(=O)(O)O [ALAFOSFALIN]	64 (≈ 326 µM)

tested on: Staphylococcus aureus; experiment: Compound was tested for its antibacterial activity against Staphylococcus aureus NCIB 8625 strain.; type: functional; conditions: not given

Compound	MIC [µg/mL]
C[C@@H](NC(=O)[C@@H](N)CCCN=C(N)N)P(=O)(O)O	16 (≈ 56.9 µM)
CCC[C@H](N)C(=O)N[C@H](C)P(=O)(O)O	8 (≈ 35.7 µM)
C[C@H](N)C(=O)N[C@@H](C)P(=O)(O)O [ALAFOSFALIN]	32 (≈ 163 µM)

tested on: Haemophilus influenzae; experiment: Compound was tested for its antibacterial activity against Haemophilus influenzae NCTC 4560 strain.; type: functional; conditions: not given

Compound	MIC [µg/mL]
C[C@@H](NC(=O)[C@@H](N)CCCN=C(N)N)P(=O)(O)O	128 (≈ 455 µM)
CCC[C@H](N)C(=O)N[C@H](C)P(=O)(O)O	4 (≈ 17.8 µM)
C[C@H](N)C(=O)N[C@@H](C)P(=O)(O)O [ALAFOSFALIN]	64 (≈ 326 µM)

tested on: Enterococcus faecalis; experiment: Compound was tested for its antibacterial activity against Streptococcus faecalis 58511 strain.; type: functional; conditions: not given

Compound	MIC [µg/mL]
C[C@@H](NC(=O)[C@@H](N)CCCN=C(N)N)P(=O)(O)O	16 (≈ 56.9 µM)
CCC[C@H](N)C(=O)N[C@H](C)P(=O)(O)O	1 (≈ 4.46 µM)
C[C@H](N)C(=O)N[C@@H](C)P(=O)(O)O [ALAFOSFALIN]	2 (≈ 10.2 µM)

tested on: Escherichia coli; experiment: Compound was tested in vitro for its antibacterial activity against Escherichia coli NCIB 8879 strain.; type: functional; conditions: not given

Compound	MIC [µg/mL]
CCC[C@H](NC(=O)CNC)C(=O)N[C@@H](CCC)C(=O)N[C@H](C)P(=O)(O)O	0.04 (≈ 0.101 µM)
C[C@@H](NC(=O)[C@@H](N)CCCN=C(N)N)P(=O)(O)O	0.25 (≈ 0.889 µM)
C[C@H](N)C(=O)N[C@@H](C)C(=O)N[C@H](C)P(=O)(O)O	0.5 (≈ 1.87 µM)
CCC[C@H](NC(=O)[C@H](CC(C)C)NC)C(=O)N[C@@H](CCC)C(=O)N[C@H](C)P(=O)(O)O	2 (≈ 4.44 µM)
C[C@H](N)C(=O)N[C@@H](C)C(=O)N[C@@H](C)C(=O)N[C@H](C)P(=O)(O)O	0.12 (≈ 0.355 µM)
CCC[C@H](NC(=O)[C@H](CCC)NC(=O)[C@@H](NC)C(C)C)C(=O)N[C@H](C)P(=O)(O)O	16 (≈ 36.7 µM)
CCC[C@H](NC)C(=O)N[C@@H](CCC)C(=O)N[C@@H](CCC)C(=O)N[C@H](C)P(=O)(O)O	0.5 (≈ 1.15 µM)
CCC[C@H](N)C(=O)N[C@H](C)P(=O)(O)O	0.03 (≈ 0.134 µM)
CNCC(=O)N[C@@H](C)C(=O)N[C@@H](C)C(=O)N[C@H](C)P(=O)(O)O	0.016 (≈ 0.0473 µM)
C[C@H](N)C(=O)N[C@@H](C)P(=O)(O)O [ALAFOSFALIN]	0.5 (≈ 2.55 µM)

tested on: Serratia marcescens; experiment: Compound was tested for its antibacterial activity against Serratia marcescens ATCC 14756 strain.; type: functional; conditions: not given

Compound	MIC [µg/mL]
C[C@@H](NC(=O)[C@@H](N)CCCN=C(N)N)P(=O)(O)O	2 (≈ 7.11 µM)
CCC[C@H](N)C(=O)N[C@H](C)P(=O)(O)O	0.5 (≈ 2.23 µM)
C[C@H](N)C(=O)N[C@@H](C)P(=O)(O)O [ALAFOSFALIN]	8 (≈ 40.8 µM)

tested on: Haemophilus influenzae; experiment: Compound was tested in vitro for its antibacterial activity against Haemophilus influenzae NCTC 4560 strain.; type: functional; conditions: not given

Compound	MIC [µg/mL]
CCC[C@H](NC(=O)CNC)C(=O)N[C@@H](CCC)C(=O)N[C@H](C)P(=O)(O)O	0.015 (≈ 0.038 µM)
C[C@@H](NC(=O)[C@@H](N)CCCN=C(N)N)P(=O)(O)O	128 (≈ 455 µM)
C[C@H](N)C(=O)N[C@@H](C)C(=O)N[C@H](C)P(=O)(O)O	0.06 (≈ 0.225 µM)
CCC[C@H](NC(=O)[C@H](CC(C)C)NC)C(=O)N[C@@H](CCC)C(=O)N[C@H](C)P(=O)(O)O	0.25 (≈ 0.555 µM)
C[C@H](N)C(=O)N[C@@H](C)C(=O)N[C@@H](C)C(=O)N[C@H](C)P(=O)(O)O	0.06 (≈ 0.177 µM)
CCC[C@H](NC(=O)[C@H](CCC)NC(=O)[C@@H](NC)C(C)C)C(=O)N[C@H](C)P(=O)(O)O	0.25 (≈ 0.573 µM)
CCC[C@H](NC)C(=O)N[C@@H](CCC)C(=O)N[C@@H](CCC)C(=O)N[C@H](C)P(=O)(O)O	0.25 (≈ 0.573 µM)
CCC[C@H](N)C(=O)N[C@H](C)P(=O)(O)O	4 (≈ 17.8 µM)
CNCC(=O)N[C@@H](C)C(=O)N[C@@H](C)C(=O)N[C@H](C)P(=O)(O)O	0.03 (≈ 0.0887 µM)
C[C@H](N)C(=O)N[C@@H](C)P(=O)(O)O [ALAFOSFALIN]	4 (≈ 20.4 µM)
